Experimental data as given in ChEMBL document CHEMBL6134784, “Furoxan-piplartine hybrids as effective NO donors and ROS inducers in PC3 cancer cells: design, synthesis, and biological evaluation” (RSC Med Chem, 2024).
Calls of active or inactive are those of the source. No cut-off for these calls is given here.

Assays:
PC-3 [1] = assay: Induction of nitric oxide production in human PC-3 cells assessed as nitrite level at 100 uM measured after 12 to 48 hrs by Griess assay; type: functional; details: time 12-48 hrs
Method in brief: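 PC3 cells were seeded at 1×10^4 per well and grown 24 h, then moved to serum-free RPMI with 100 μM compound for 12, 24 or 48 h at 37 °C. Supernatant was mixed with 1% sulfanilamide in 2.5% H3PO4 (10 min, dark), then 0.1% NED (10 min, 37 °C), and A540 was read. Nitrite was calculated from a NaNO2 curve (0–100 μM). Controls were DMSO and SNP 100 μM. Data from ≥3 independent experiments in triplicate, mean ± SD.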

PC-3 [2] = assay: Induction of morphological changes in human PC-3 cells assessed as cell rounding at 0.05 uM measured after 24 hrs by phase contrast microscopy; type: functional, cell-based
Method in brief: (§1)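 PC3 cells were seeded at 1×10^5 per well in 6-well plates and treated after 24 h, with or without 1 mM N-acetyl-L-cysteine. The same observation field was imaged by phase contrast microscopy at 1, 2, 3, 4 and 24 h. DMSO vehicle served as control.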

PC-3 [3] = assay: Induction of morphological changes in human PC-3 cells assessed as cell rounding at 0.05 uM measured after 24 hrs in presence of antioxidant N-acetyl-L-cysteine by phase contrast microscopy; type: functional, cell-based; method in brief: as §1
OVCAR-3 = assay: Cytotoxicity against human OVCAR-3 cells assessed as reduction in cell viability measured after 48 hrs by CCK-8 assay; type: functional, cell-based; details: OVCAR-3, 48 h
Method in brief: (§2)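 CCK-8 viability: cells grown in RPMI-1640 with 10% FBS, 1×10^4 per well, attached 24 h, then medium replaced with fresh medium containing a range of compound concentrations for 48 h at 37 °C, 5% CO2. CCK-8 added 3 h, absorbance 450 nm; vehicle control set as 100%. IC50 by nonlinear regression, mean ± SD, at least two experiments in triplicate.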

PC-3 [4] = assay: Induction of ROS generation in human PC-3 cells at 0.05 uM measured after 30 mins by CellROX reagent based confocal microscopy; type: functional, cell-based
Method in brief: (§3)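 Confocal ROS imaging of PC3: cells loaded with 2.5 μM CellROX green plus 0.5 μM MitoTracker Red for 30 min at 37 °C, washed three times in PBS, imaged immediately; DMSO vehicle and H2O2 controls.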

[5] = Selectivity index, ratio of IC50 for cytotoxicity against human MCF-10A cells to IC50 for cytotoxicity against human MCF7 cells; type: toxicity, cell-based; details: MCF-10A cells versus MCF7 cells, read-out: Ratio IC50
Method in brief: (§4)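 CCK-8 was added for 3 h and A450 read, with vehicle set as 100% viability. IC50 was fitted by nonlinear regression from ≥2 experiments in triplicate. SI = normal-cell IC50 divided by the matched cancer-cell IC50.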

PC-3 [6] = assay: Cell cycle arrest in human PC-3 cells assessed as reduction in cell accumulation at G0/G1 phase in presence of antioxidant N-acetyl-L-cysteine at 0.05 uM measured after 3 hrs by propidium iodide staining based flow cytometry; type: functional
Method in brief: (§5)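 PC3 cells seeded 1×10^5 per well in 6-well plates, exposed 3 h, with or without 1 mM N-acetyl-L-cysteine pretreatment; vehicle 0.1% DMSO. Harvested with trypsin-EDTA, fixed in 75% ethanol in PBS at 4 °C for 30 min, stained 1 h with RNase (1.5 mg mL^-1) and propidium iodide (90 μg mL^-1); DNA content by flow cytometry. Phase fractions compared with control by ANOVA/Tukey.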

[7] = Selectivity index, ratio of IC50 for cytotoxicity against human PNT2 cells to IC50 for cytotoxicity against human PC-3 cells; type: toxicity, cell-based; details: PNT2 cells versus PC-3 cells, read-out: Ratio IC50; method in brief: as §4
[8] = Cytotoxicity against human MCF-10A cells assessed as reduction in cell viability measured after 48 hrs by CCK-8 assay; type: toxicity, cell-based; method in brief: as §2
MCF7 = assay: Cytotoxicity against human MCF7 cells assessed as reduction in cell viability measured after 48 hrs by CCK-8 assay; type: functional, cell-based; details: MCF7, 48 h; method in brief: as §2
PC-3 [9] = assay: Cytotoxicity against human PC-3 cells assessed as reduction in cell viability at 0.05 uM measured after 24 hrs by SRB assay; type: functional, cell-based
Method in brief: (§6)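 SRB assay: PC3 seeded 1×10^4 per well, after 24 h exposed 24 h at 37 °C, 5% CO2 with or without 1 mM N-acetyl-L-cysteine; vehicle 0.1% DMSO. Fixed with 15% TCA at 4 °C for 1 h, dried, stained 0.4% sulforhodamine B, dye solubilized in 10 mM Tris, absorbance 540 nm; ANOVA/Tukey.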

PC-3 [10] = assay: Induction of ROS generation in human PC-3 cells at 0.05 uM measured after 30 mins by CellROX reagent based flow cytometry; type: functional, cell-based
Method in brief: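 PC3 seeded 1×10^5 per well in 6-well plates, after 24 h treated together with CellROX green (5 μM final) for 30 min at 37 °C; 0.1% DMSO negative control, 1 mM H2O2 positive control. Cells collected and CellROX-positive fraction measured by flow cytometry.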

PC-3 [11] = assay: Cell cycle arrest in human PC-3 cells assessed as accumulation of cells at sub-G1 phase at 0.05 uM measured after 3 hrs by propidium iodide staining based flow cytometry (reference value: 0.75 +/- 0.21%); type: functional; method in brief: as §5
[12] = Cytotoxicity against human PNT2 cells assessed as reduction in cell viability measured after 48 hrs by CCK-8 assay; type: toxicity, cell-based; method in brief: as §2
PC-3 [13] = assay: Cytotoxicity against human PC-3 cells assessed as reduction in cell viability measured after 48 hrs by CCK-8 assay; type: functional, cell-based; details: PC-3, 48 h; method in brief: as §2
PC-3 [14] = assay: Induction of apoptosis in human PC-3 cells assessed as necrotic cells at 0.05 uM measured after 6 hrs by Alexa Fluor 488-annexin V/propidium iodide staining based flow cytometry (reference value: 1.28%); type: functional
PC-3 [15] = assay: Cell cycle arrest in human PC-3 cells assessed as up regulation of CDKN1A gene expression at 0.05 uM measured after 3 hrs by qPCR analysis; type: functional, cell-based
Method in brief: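 Seeded 1×10^5 cells per well in 6-well plates; PC3 treated 3 h. Total RNA extracted, qPCR; each target normalized to reference gene (β-actin) by efficiency-corrected ΔΔCt (Pfaffl) against a control calibrator sample, efficiencies from amplification profiles. Mean ± SEM of four independent experiments.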

PC-3 [16] = assay: Cytotoxicity against human PC-3 cells assessed as reduction in cell viability at 0.24 uM measured after 24 hrs by SRB assay; type: functional, cell-based; method in brief: as §6
PC-3 [17] = assay: Induction of ROS generation in human PC-3 cells at 0.24 uM measured after 30 mins by CellROX reagent based confocal microscopy; type: functional, cell-based; method in brief: as §3
PC-3 [18] = assay: Cell cycle arrest in human PC-3 cells assessed as reduction in cell accumulation at G0/G1 phase at 0.24 uM measured after 3 hrs by propidium iodide staining based flow cytometry; type: functional; method in brief: as §5
PC-3 [19] = assay: Induction of apoptosis in human PC-3 cells assessed as late apoptotic cells at 0.24 uM measured after 6 hrs by Alexa Fluor 488-annexin V/propidium iodide staining based flow cytometry (reference value: 3.37%); type: functional

SMILES | Activity (PC-3 [1]) | IC50 (OVCAR-3) | selectivity ratio [5] | selectivity ratio [7] | IC50 at 48 h [8] | IC50 (MCF7) | IC50 at 48 h [12] | IC50 (PC-3 [13]) | further results
COc1cc(/C=C/C(=O)N2CCC=CC2=O)cc(OC)c1OCCCCCCCCCCCCOc1no[n+]([O-])c1S(=O)(=O)c1ccccc1 | 23.5 µM | 120 nM | 15.7 | 285 | 123000 nM | 7900 nM | 14100 nM | 50 nM | Activity (PC-3 [2]): Active; Activity (PC-3 [3]): inactive; Activity (PC-3 [4]): Active; Activity (PC-3 [6]): Active; Activity (PC-3 [9]): Active; Activity (PC-3 [10]): Active; Activity (PC-3 [11]): 9.8%; Activity (PC-3 [14]): 0.87%; Activity (PC-3 [15]): Active
COc1cc(/C=C/C(=O)N2CCC=CC2=O)cc(OC)c1OCCCOc1no[n+]([O-])c1S(=O)(=O)c1ccccc1 | 23.5 µM | 400 nM | 3 | 75.5 | 3500 nM | 1200 nM | 17800 nM | 240 nM | Activity (PC-3 [16]): Active; Activity (PC-3 [17]): Active; Activity (PC-3 [18]): Active; Significant Reduction Observed; Activity (PC-3 [19]): 43.61%
